Data from publication PMC3517082 (Molecular nutrition & food research, 2011).
“Also recorded” adds a separate entry of the source. Read-outs that look alike come from different tables or passages of the source.

Tests used:
NF-κB [1] = conditions: cited from earlier work
Human endothelial cells = conditions: 30 min; cited from earlier work
AP-1 = conditions: A549 cells, reporter construct; cited from earlier work
glutathione reductase = conditions: 25 μM acrolein, 30 min, human umbilical vein endothelial cells; cited from earlier work
p38 = p38 phosphorylation western blot in HMEC-1 cells; type: cell-based, human
Summary of the method: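 HMEC-1 cells treated with acrolein, with anisomycin (200 ng/ml) as a known activator and untreated cells as controls. Western blots probed with anti-phospho-p38 (Thr180/Tyr182) and anti-p38α for total p38α. 3–5 independent treatments per condition, compared against untreated control.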

superoxide dismutase = conditions: 25 μM acrolein, 30 min, human umbilical vein endothelial cells; cited from earlier work
JNK = JNK phosphorylation western blot in HMEC-1 cells; type: cell-based, human
Summary of the method: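 HMEC-1 endothelial cells given acrolein; anisomycin at 200 ng/ml served as positive activator, and untreated cells as reference. Immunoblots probed for phospho-JNK (Thr183/Tyr185) and with anti-pan-JNK for total JNK. n = 3–5 independent treatments for each condition.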

TrxR [2] = conditions: A549 cells, cited from earlier work
Prx1 = conditions: acrolein-treated human bronchial cells; cited from earlier work
Trx2 = conditions: cited from earlier work
ASK1 bound to Trx1 = ASK1 bound to Trx1 (Homo sapiens, UniProt P10599); experiment: Immunoprecipitation of ASK1 bound to Trx1 in HMEC-1 cells; type: cell-based; conditions: acrolein 30 min
[3] = target: glutathione reductase (GSSG-R) (Homo sapiens, UniProt P00390); experiment: Glutathione reductase specific activity in BEAS-2B cells; type: cell-based; conditions: bronchial cells (BEAS-2B), 30 min
Summary of the method: (§1)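 BEAS-2B normal human bronchial epithelial cells exposed to acrolein for 30 min, with vehicle-alone cultures as controls. Specific activity of TrxR, glutathione reductase (GSSG-R) and GAPDH determined by enzymatic assay. Significance (P < 0.01) judged against vehicle-treated cells.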

Trx = conditions: cited from earlier work
TrxR [4] = conditions: 25 μM acrolein for 30 min, human umbilical vein endothelial cells; cited from earlier work
TrxR [5] = conditions: BEAS-2B cells, cited from earlier work
GSH [6] = experiment: GSH levels in human endothelial cells; type: cell-based; conditions: HMEC-1 cells, acrolein 30 min, recovery 1 or 2 h
[7] = target: glyceraldehyde-3-phosphate dehydrogenase (GAPDH) (Homo sapiens, UniProt P04406); experiment: GAPDH specific activity in BEAS-2B cells; type: cell-based; conditions: 30 min acrolein
Summary of the method: as §1

Trx1 = conditions: cited from earlier work
Purified TrxR = conditions: 1 μM acrolein; cited from earlier work
[8] = depending on the cell type; cited from earlier work
NF-κB [9] = conditions: bovine endothelial cells; cited from earlier work
glutathione peroxidase = conditions: 25 μM acrolein, 30 min, human umbilical vein endothelial cells; cited from earlier work
catalase = conditions: 25 μM acrolein, 30 min, human umbilical vein endothelial cells; cited from earlier work
TrxR [10] = experiment: TrxR specific activity in normal human bronchial epithelial cells; type: cell-based; conditions: BEAS-2B cells, 2.5 μM acrolein, 30 min
Summary of the method: as §1

NF-κB [11] = conditions: A549 cells; cited from earlier work
Prx3 = conditions: acrolein-treated human bronchial cells; cited from earlier work
GSH [12] = conditions: human endothelial cells, pretreatment; cited from earlier work
[13] = tested on: human endothelial HMEC-1 cells; conditions: 12.5 μM acrolein; cited from earlier work
[14] = tested on: human endothelial HMEC-1 cells; experiment: Protection of human endothelial cells from acrolein toxicity / cell death; type: cell-based
TrxR [15] = conditions: 50 μM 4-HNE for 6 hr, HeLa cells; cited from earlier work
[16] = cited from earlier work
[17] = 5 μM acrolein, human endothelial and bronchial epithelial cells
[18] = human endothelial cells, limited experiments

glutathione reductase (GSSG-R), sequence (P00390 44-522): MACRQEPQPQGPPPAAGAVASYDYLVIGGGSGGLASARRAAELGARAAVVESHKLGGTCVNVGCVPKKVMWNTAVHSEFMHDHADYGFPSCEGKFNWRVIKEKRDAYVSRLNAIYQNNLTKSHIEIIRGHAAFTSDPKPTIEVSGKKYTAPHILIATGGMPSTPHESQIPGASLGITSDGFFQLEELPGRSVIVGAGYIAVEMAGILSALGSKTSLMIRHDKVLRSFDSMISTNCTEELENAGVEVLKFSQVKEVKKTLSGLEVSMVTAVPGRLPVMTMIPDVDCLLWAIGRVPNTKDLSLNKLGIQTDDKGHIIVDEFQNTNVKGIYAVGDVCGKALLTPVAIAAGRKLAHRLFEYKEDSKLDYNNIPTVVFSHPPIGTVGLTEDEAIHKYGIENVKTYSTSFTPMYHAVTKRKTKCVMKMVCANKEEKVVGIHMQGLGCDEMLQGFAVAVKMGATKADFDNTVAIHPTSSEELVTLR
ASK1 bound to Trx1, sequence (P10599 2-105 limits assumed): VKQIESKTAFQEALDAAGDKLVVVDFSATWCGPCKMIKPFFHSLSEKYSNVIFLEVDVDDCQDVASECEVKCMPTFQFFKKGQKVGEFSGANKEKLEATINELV
glyceraldehyde-3-phosphate dehydrogenase (GAPDH), sequence (P04406 whole entry): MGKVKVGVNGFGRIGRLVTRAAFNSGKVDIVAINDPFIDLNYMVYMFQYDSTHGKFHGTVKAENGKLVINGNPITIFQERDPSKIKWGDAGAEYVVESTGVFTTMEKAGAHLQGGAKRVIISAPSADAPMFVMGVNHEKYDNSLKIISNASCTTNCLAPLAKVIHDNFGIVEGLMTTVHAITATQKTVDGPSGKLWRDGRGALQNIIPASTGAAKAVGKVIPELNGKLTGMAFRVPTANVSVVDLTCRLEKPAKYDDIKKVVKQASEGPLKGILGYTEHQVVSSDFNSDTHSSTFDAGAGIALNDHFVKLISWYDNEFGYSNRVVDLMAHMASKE

O=C/C=C/c1ccccc1 [Cinnamaldehyde]
effect on NF-κB activity (NF-κB [1]): blocks NF-κB activity

C=CC=O [acrolein, Prop-2-enal]
cytotoxic concentration (Human endothelial cells): ≥ 5 µM
effect on AP-1 DNA binding and activity (AP-1): decreases AP-1 binding to DNA and AP-1 activity
effect on glutathione reductase (glutathione reductase): not inhibited; also recorded: unaffected
phosphorylation of p38 (Fig. 5) (p38): causes phosphorylation of p38
effect on superoxide dismutase (superoxide dismutase): not inhibited; also recorded: unaffected
phosphorylation of JNK (Fig. 6) (JNK): causes phosphorylation of JNK
inhibition of TrxR activity (TrxR [2]; 50-75 μM acrolein for 30 min): ca. 65%
TrxR activity recovered after acrolein removal (TrxR [2]; 2-4 hr after acrolein removal): 70-100%
oxidation of Prx1 to dimers (Prx1): near complete oxidation
effect on reduced form of Trx2 (redox blot) (Trx2; [17]): eliminate the reduced forms
redox recovery of Trx2 after acrolein removal (Trx2; [18]): not observed
ASK1 bound to Trx1 (IP, Fig. 4) (ASK1 bound to Trx1): causes dissociation of ASK1 from Trx1
inhibition of glutathione reductase activity (Fig. 2) ([3]; 12.5 μM acrolein): ca. 40%
effect on glutathione reductase activity (Fig. 2) ([3]; 2.5 or 5 μM acrolein): not inhibited
concentration for maximal inhibition of Trx activity (Trx; A549 cancer cells): ≥ 15 µM
recovery of Trx activity after acrolein removal (Trx; A549 cells, 4 hr after acrolein removed): partial recovery
inhibition of TrxR activity (TrxR [4]): 88%
effect on TrxR activity at 1 μM (TrxR [5]; 1 μM acrolein): significant inhibition
recovery of TrxR activity after acrolein removal (TrxR [5]; 4 hr after acrolein removal): does not recover
acrolein concentration that strongly inhibits TrxR activity (TrxR [5]): ≥ 2.5 µM
recovery of GSH levels once acrolein is removed (Fig. 3) (GSH [6]): recover quickly
effect on cellular activity of glyceraldehyde phosphate dehydrogenase (Fig. 2) [7]: not significantly affected
effect on reduced form of Trx1 (redox blot) (Trx1; [17]): eliminate the reduced forms
recovery of Trx1 redox state after acrolein removal (Trx1; human endothelial cells, 4-hr acrolein-free period): modest recovery
irreversible inhibition of purified TrxR (Purified TrxR): 80%
toxicity relative to formaldehyde [8]: 10-200 times
effect on NF-κB DNA binding (NF-κB [9]): blocks NF-κB DNA binding
effect on glutathione peroxidase (glutathione peroxidase): not inhibited; also recorded: unaffected
effect on catalase (catalase): not inhibited
effect on TrxR activity (Fig. 2) (TrxR [10]): markedly inhibits
effect on NF-κB binding and activity (NF-κB [11]): blocks both the binding and activity of NF-κB
oxidation of Prx3 to dimers (Prx3): near complete oxidation

CCOC(=O)CNC(=O)[C@H](CS)NC(=O)CC[C@H](N)C(=O)O [GSH-monoethyl ester]
increase in GSH levels (GSH [12]): 64%
protection of cells from acrolein [13]: only a minor protection

Oc1c2ccccc2c2c3c(cccc13)N=N2 [SP600125]
effect on cell death by itself ([14]; human endothelial HMEC-1 cells, inhibitor alone): increases cell death

C[S+]([O-])c1ccc(-c2nc(-c3ccncc3)c(-c3ccc(F)cc3)[nH]2)cc1 (stereo not drawn) [SB203580]
protection from acrolein toxicity (Fig. 7) ([14]; HMEC-1 cells, SB203580 10 μM 2 hr pretreatment, 5 and 12.5 μM acrolein 30 min, 14 hr in fresh medium): decreases acrolein toxicity; also recorded: protects

CCCCCC(O)/C=C/C=O (stereo not drawn) [4-HNE, 4-hydroxynonenal]
inhibition of TrxR activity (TrxR [15]): ca. 60%

CC(=O)N[C@@H](CS)C(=O)O [NAC, N-acetylcysteine, reference compound]
increase in GSH levels (GSH [12]): 31%
protection of Trx2 from acrolein (Trx2; [18]): did not protect
protection of Trx1 redox state from acrolein (Trx1; human endothelial cells, 2 hr pretreatment): partially protects

N[C@@H](CCC(=O)N[C@@H](CS)C(=O)NCC(=O)O)C(=O)O [GSH, reduced glutathione]
pKa of thiol [16]: 8.8
